# Reference: article PMC3483449 (FEBS letters, 2012)
# T1: mouse AA3 (Mus musculus, UniProt Q91XE4)
# T1 sequence (Q91XE4 1-318): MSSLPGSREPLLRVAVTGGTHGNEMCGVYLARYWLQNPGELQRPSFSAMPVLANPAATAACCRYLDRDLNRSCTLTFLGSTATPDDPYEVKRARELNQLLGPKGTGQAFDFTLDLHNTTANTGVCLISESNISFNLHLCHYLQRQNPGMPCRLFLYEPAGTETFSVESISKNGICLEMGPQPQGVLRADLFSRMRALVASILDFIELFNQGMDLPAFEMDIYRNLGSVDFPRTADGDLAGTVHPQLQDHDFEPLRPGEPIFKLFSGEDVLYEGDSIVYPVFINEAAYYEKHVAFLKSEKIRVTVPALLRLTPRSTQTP
# T2: mouse aminoacylase 3 (mouse, UniProt Q91XE4 1-318)
# T2 sequence (looked up): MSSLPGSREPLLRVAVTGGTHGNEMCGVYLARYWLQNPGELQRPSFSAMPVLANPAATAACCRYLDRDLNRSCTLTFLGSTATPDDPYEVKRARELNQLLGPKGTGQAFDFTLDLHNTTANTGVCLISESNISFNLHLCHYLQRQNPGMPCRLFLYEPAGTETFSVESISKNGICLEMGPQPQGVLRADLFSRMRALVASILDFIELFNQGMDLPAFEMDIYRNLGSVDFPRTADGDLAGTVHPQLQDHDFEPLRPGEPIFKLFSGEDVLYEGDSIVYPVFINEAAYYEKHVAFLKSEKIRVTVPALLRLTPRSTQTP
# How the values were obtained:
# [1] = target: T1, mouse AA3; assay: Inhibition of Co2+-dependent endopeptidase activity of AA3; type: biochemical; conditions: 1 mg/ml Pefabloc SC
# In short: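 Cleavage reaction with N-terminally Strep(II)-tagged mouse AA3 (E. coli-expressed, Streptactin-purified): 3 µM enzyme plus 1 mM peptide or 0.1 mM His-tagged HCV core protein (aa 1–177) in 50 mM Tris-HCl pH 7.5 with 1 mM CoCl2, incubated 18 h at 37°C. Products were diluted to 50 µM peptide, then analysed by reverse-phase HPLC with UV and on-line ionspray triple-quadrupole MS. Cleavage sites were assigned from masses.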
# [2] = target: T1, mouse AA3; assay: Peptide cleavage catalyzed by AA3; type: biochemical; conditions: 3 μM AA3, 1 mM peptide or 0.1 mM HCVCP, 50 mM Tris-HCl pH 7.5, 1 mM CoCl2, 18 h, 37°C; LC-MS
# In short: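 Recombinant mouse AA3 (N-terminal Strep(II) tag, expressed in E. coli, Streptactin-purified) was incubated with N-acetylated or free peptides, or with His-tagged HCV core aa 1–177 (genotype 1). Aliquots were diluted in water to 50 μM peptide, then run by reverse-phase HPLC (0.1% formic acid, 0–100% acetonitrile over 60 min) with UV and triple-quadrupole ESI-MS detection (m/z 300–2000). Cleavage sites were assigned from fragment masses.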
# [3] = target: T2, mouse aminoacylase 3; assay: SPR
Molecule,Hydrolysis (cleavage) by AA3 [2],other results
Cl.NCCc1ccc(S(=O)(=O)F)cc1 [Pefabloc SC],–,Inhibition of Co2+-dependent endopeptidase activity of AA3 [1]: ~ 50%
insulin B chain: standard protease substrate,not hydrolyzed,–
casein,not hydrolyzed,–
STLPKPQRKTKRNTIRRPQDVKFPGG [HCVCP-long peptide (aa. 2-27)],–,Kd [3]: 142 ± 11 µM
